{
  "source": "paper PMC6253716",
  "about": "(Chemical Science, 2018)",
  "key": {"ERK1 [1]": {"molecular_target": "T1, ERK1 (Homo sapiens, UniProt P27361)", "T1 sequence (P27361 whole entry)": "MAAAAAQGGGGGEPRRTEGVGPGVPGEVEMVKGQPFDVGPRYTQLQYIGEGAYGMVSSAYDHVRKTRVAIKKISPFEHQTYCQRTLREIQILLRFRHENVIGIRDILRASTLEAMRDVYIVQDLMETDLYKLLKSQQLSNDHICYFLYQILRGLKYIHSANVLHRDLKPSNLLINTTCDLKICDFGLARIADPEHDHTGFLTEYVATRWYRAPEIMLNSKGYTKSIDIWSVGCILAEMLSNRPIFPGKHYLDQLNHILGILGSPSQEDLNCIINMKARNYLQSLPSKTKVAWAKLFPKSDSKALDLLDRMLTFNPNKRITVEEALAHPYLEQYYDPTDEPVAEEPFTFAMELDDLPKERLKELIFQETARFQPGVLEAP", "assay": "In-cell ERK1/2 pull down in competition with SCH-TCO, ERK1", "format": "cell-based"}, "ERK1/2 [2]": {"test_system": "ERK1/2", "details": "published data for the untagged compound; cited from earlier work"}, "pRSK in HCT116 cells": {"test_system": "pRSK in HCT116 cells", "assay": "Quantification of pRSK by MSD, HCT116", "format": "cell-based", "details": "for IC50: Homo sapiens, read-out: Pharmacodynamic IC50 (pRSK)", "method_in_brief": "(§1)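 Lysis was 20 min at RT. Lysate was captured 3 h at RT on anti-pRSK-coated MSD plates, detected with sulfo-tag anti-RSK antibody for 1 h, and read electrochemiluminescently. IC50 came from a sigmoidal dose–response fit.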"}, "pRSK in A375 cells": {"test_system": "pRSK in A375 cells", "assay": "Quantification of pRSK by MSD, A375", "format": "cell-based", "details": "Homo sapiens, read-out: Pharmacodynamic IC50 (pRSK)", "method_in_brief": "as §1"}, "ERK1 [3]": {"molecular_target": "T1, ERK1", "assay": "ITDR-CETSA in HCT116 cells, ERK1", "format": "cell-based"}, "ERK2 [4]": {"molecular_target": "T2, ERK2 (Homo sapiens, UniProt P28482)", "T2 sequence (P28482 whole entry)": "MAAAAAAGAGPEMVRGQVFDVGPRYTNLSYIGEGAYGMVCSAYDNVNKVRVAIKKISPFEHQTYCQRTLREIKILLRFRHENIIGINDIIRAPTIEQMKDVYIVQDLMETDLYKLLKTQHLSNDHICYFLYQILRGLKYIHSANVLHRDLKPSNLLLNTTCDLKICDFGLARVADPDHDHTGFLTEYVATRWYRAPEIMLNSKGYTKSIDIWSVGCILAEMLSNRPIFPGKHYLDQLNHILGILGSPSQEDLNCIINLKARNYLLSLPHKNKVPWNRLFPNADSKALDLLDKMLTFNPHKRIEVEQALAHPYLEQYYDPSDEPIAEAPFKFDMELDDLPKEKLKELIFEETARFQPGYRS", "assay": "ITDR-CETSA in HCT116 cells, ERK2", "format": "cell-based"}, "[5]": {"test_system": "HCT116 KRAS mutant colorectal cells", "assay": "Cell proliferation assay", "format": "cell-based", "details": "Homo sapiens, HCT-116, 96 h, read-out: Anti-proliferative IC50 HCT116", "method_in_brief": "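Cells were kept in DMEM + 10% FBS at 37 °C, 5% CO2. 5 × 10^3 cells were seeded one day before treatment. Compound was given in 0.1% (v/v) DMSO for 96 h, then viability was read with Alamar Blue. IC50 came from a sigmoidal dose–response fit.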"}, "ERK2 [6]": {"molecular_target": "T2, ERK2", "assay": "ERK2 bioassay", "format": "biochemical"}, "ERK1/2 [7]": {"test_system": "ERK1/2", "assay": "In-lysate ERK1/2 pull down in competition with TCO-GDC-2", "format": "binding", "details": "HCT116 lysates; for Target engagement EC50 with TCO-GDC-2 probe (in words): apparently exaggerated"}, "ERK1/2 [8]": {"test_system": "ERK1/2", "assay": "In-lysate ERK1/2 pull down in competition with SCH-TCO", "format": "binding", "details": "cell lysates"}, "ERK1/2 [9]": {"test_system": "ERK1/2", "assay": "CETSA melting curves", "format": "cell-based", "details": "HCT116 cells and lysates; 10 μM inhibitor", "method_in_brief": "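HCT116 cells in McCoy's 5A at 3 × 10^6 cells per mL got DMSO or 10 μM inhibitor for 1 h at 37 °C. Lysate arm: TG lysis buffer lysate with 10 μM inhibitor for 15 min at RT. Samples were heated 3 min at 12 temperatures (37–70 °C) and lysed by 3 freeze–thaw cycles. Soluble fraction (20 000g, 20 min) was immunoblotted for total ERK1/2 and quantified by densitometry into melting curves.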"}, "ERK2 [10]": {"molecular_target": "T2, ERK2", "assay": "In-cell ERK1/2 pull down in competition with SCH-TCO, ERK2", "format": "cell-based"}},
  "note": "Like-named read-outs stand apart in the source and are kept apart here.",
  "data": [
    {"compound": "O=C(Nc1ccc2[nH]nc(-c3ccncc3)c2c1)[C@@H]1CCN(CC(=O)N2CCN(c3ccc(-c4ncccn4)cc3)CC2)C1", "note": "[SCH772984]", "values": [
      {"measurement": "EC50", "setting": "ERK1 [1]", "value": 16, "unit": "nM"},
      {"measurement": "t1/2 (off-rate, published data)", "setting": "ERK1/2 [2]", "value": "25 to 80", "unit": "min"},
      {"measurement": "IC50", "setting": "pRSK in HCT116 cells; HCT-116, 2 h", "value": 9, "unit": "nM"},
      {"measurement": "IC50", "setting": "pRSK in HCT116 cells; HCT-116, 7 h", "value": 6, "unit": "nM"},
      {"measurement": "IC50", "setting": "pRSK in A375 cells; A-375, 2 h", "value": 20, "unit": "nM"},
      {"measurement": "IC50", "setting": "pRSK in A375 cells; A-375, 7 h", "value": 20, "unit": "nM"},
      {"measurement": "EC50", "setting": "ERK1 [3]", "value": 63, "unit": "nM"},
      {"measurement": "Difference between engagement of ERK1 and ERK2", "setting": "ERK2 [4]; ITDR-CETSA in HCT116 cells, higher affinity for ERK2", "value": 4, "unit": "fold"},
      {"measurement": "IC50", "setting": "[5]", "value": 50, "unit": "nM"}
    ]},
    {"compound": "Biotin-PEG4-tetrazine [Biotin-PEG4-Tz]", "values": [
      {"measurement": "Inhibition of ERK2 (in words)", "setting": "ERK2 [6]", "value": "does not appreciably inhibit ERK2"},
      {"measurement": "IC50", "setting": "ERK2 [6]; read-out: Bioassay IC50, geometric means", "value": 8100, "unit": "nM"}
    ]},
    {"compound": "Cn1nccc1Nc1nccc(-c2ccn([C@H](CO)c3ccc(Cl)c(F)c3)c(=O)c2)n1", "note": "[GDC-0994]", "values": [
      {"measurement": "Difference between EC50 in competition with TCO-GDC-2 as compared with SCH-TCO", "setting": "ERK1/2 [7]", "value": "~2", "unit": "fold"},
      {"measurement": "Target engagement EC50 with TCO-GDC-2 probe (in words)", "setting": "ERK1/2 [7]", "value": "low nanomolar range"},
      {"measurement": "Difference between EC50 in A375 and HCT116 lysates", "setting": "ERK1/2 [8]", "value": "2-3 fold"},
      {"measurement": "IC50", "setting": "pRSK in HCT116 cells; HCT-116, 2 h", "value": 140, "unit": "nM"},
      {"measurement": "IC50", "setting": "pRSK in HCT116 cells; HCT-116, 7 h", "value": 110, "unit": "nM"},
      {"measurement": "IC50", "setting": "pRSK in A375 cells; A-375, 2 h", "value": 170, "unit": "nM"},
      {"measurement": "IC50", "setting": "pRSK in A375 cells; A-375, 7 h", "value": 130, "unit": "nM"},
      {"measurement": "IC50", "setting": "[5]", "value": 1000, "unit": "nM"}
    ]},
    {"compound": "Cn1nccc1Nc1nccc(-c2cc3c(s2)C(C)(C)N(CCN2CCOCC2)C3=O)n1", "note": "[LY3214996]", "values": [
      {"measurement": "Effect on CETSA melting curves of ERK1/2 relative to DMSO control", "setting": "ERK1/2 [9]", "value": "temperature shift in the melting curves"},
      {"measurement": "Bioassay % @ 0.003 μM", "setting": "ERK2 [6]; at 0.003 μM", "value": "62% @ 0.003 μM (2)"},
      {"measurement": "Difference between EC50 in competition with TCO-GDC-2 as compared with SCH-TCO", "setting": "ERK1/2 [7]", "value": "~2", "unit": "fold"},
      {"measurement": "Target engagement EC50 with TCO-GDC-2 probe (in words)", "setting": "ERK1/2 [7]", "value": "low nanomolar range"},
      {"measurement": "EC50", "setting": "ERK2 [10]", "value": 770, "unit": "nM"},
      {"measurement": "EC50", "setting": "ERK1 [1]", "value": 670, "unit": "nM"},
      {"measurement": "Suppression of pRSK", "setting": "pRSK in HCT116 cells; HCT116 cells", "value": "failed to show convincing suppression of pRSK"},
      {"measurement": "IC50", "setting": "pRSK in A375 cells; A-375, 4 h", "value": 2100, "unit": "nM"},
      {"measurement": "EC50", "setting": "ERK1 [3]", "value": 300, "unit": "nM"},
      {"measurement": "EC50", "setting": "ERK2 [4]", "value": 330, "unit": "nM"},
      {"measurement": "IC50", "setting": "[5]", "value": 480, "unit": "nM"}
    ]}
  ]
}
